DENV2 CPE rescue: inhibitors of DENV2 cytopathic effect | AID 651640 | CPE inhibition, % at 9.99 µM | DENV2-infected cells, cytopathic effect rescue, plate reader | 1.7% of 350,000 active; in the data active = CPE inhibition above about 20%, passing the limit was not always enough; inconclusive = no clear call, values can overlap the other calls; tested in BHK-21 cells;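 also: 0% = median of neutral control wells and 100% = median of positive control wells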
E-selectin induc: E-selectin induction on HUVECs; P16581; 0.37% of 260,000 active; HUVEC E-selectin immunofluorescence imaging; normalized: neutral wells 0, TNF-alpha wells 100; activation, % at 7.58 µM;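 active = mean E-selectin-positive cell signal at least 10% of the positive control, reached in at least 60% of replicates, without over 20% cell loss; inconclusive = no rule given, readout overlaps actives, possibly toxicity-flagged; inactive = the rest, including those meeting only one limit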
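Test system: HUVEC; input: 3,000 HUVEC/well; measured by: immunofluorescence imaging; read-out: % PE-positive cells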
INS-1E GSIS act: primary screen for activators of insulin secretion dependent on glucose, INS-1E cells, GLuc reporter luminescence; activation, % at 16.6 µM; 0.61% of 370,000 active; INS-1E GLuc reporter insulin secretion, 2-3 h; AID 743287;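 active = lowest replicate activation of at least 40%, so every replicate reaches that level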;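 also: 0% = median of neutral control wells and 100% = median of IBMX positive control wells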
miR122 inh: inhibitors of miR-122 in Huh7 cells | Huh7 miR-122 Renilla luciferase sensor, 48 h; neutral wells = 0, positive control = 100 | activation (reporter increase), % at 12.5 µM | 0.3% of 340,000 active;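 active = mean replicate activation score at least 90 and every replicate individually at or above 90; inconclusive = only one of the two criteria met; inactive = neither criterion met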;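 also: higher luciferase means less miR-122 activity so hits act as miR-122 inhibitors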
F508del corr: correctors of CFTR F508del function in bronchial epithelial cells; CFBE cells, YFP halide quenching; stimulated with forskolin plus potentiator P3; % fluorescence drop versus neutral controls; activity (quench increase), % at 7.58 µM; 0.36% of 350,000 active;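 active = mean added fluorescence quench of at least 8% versus neutral control, with both replicates also reaching 8%; inconclusive = only one of the mean or replicate conditions met; inactive = mean below 8% and not both replicates reaching 8%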;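 also: cells transiently co-express mutant CFTR-F508del with the halide-sensitive YFP; corrector assay measuring rescue of mutant channel to the surface after 24 h compound exposure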
ERAP1 HTS inh: blocks human ERAP1 aminopeptidase activity. recombinant ERAP1, Leu-AMC fluorescence, 60 min. inhibition, % at 10.7 µM. 0.15% of 340,000 active. AID 652197;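 active = mean replicate inhibition of at least 30%, or all replicates individually reaching that 30% level; inactive = mean below 30% and not every replicate reaching it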;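 also: 0% = neutral control wells and 100% = L-leucinethiol positive control wells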
Target sequence (Q9NZ08 whole entry, looked up): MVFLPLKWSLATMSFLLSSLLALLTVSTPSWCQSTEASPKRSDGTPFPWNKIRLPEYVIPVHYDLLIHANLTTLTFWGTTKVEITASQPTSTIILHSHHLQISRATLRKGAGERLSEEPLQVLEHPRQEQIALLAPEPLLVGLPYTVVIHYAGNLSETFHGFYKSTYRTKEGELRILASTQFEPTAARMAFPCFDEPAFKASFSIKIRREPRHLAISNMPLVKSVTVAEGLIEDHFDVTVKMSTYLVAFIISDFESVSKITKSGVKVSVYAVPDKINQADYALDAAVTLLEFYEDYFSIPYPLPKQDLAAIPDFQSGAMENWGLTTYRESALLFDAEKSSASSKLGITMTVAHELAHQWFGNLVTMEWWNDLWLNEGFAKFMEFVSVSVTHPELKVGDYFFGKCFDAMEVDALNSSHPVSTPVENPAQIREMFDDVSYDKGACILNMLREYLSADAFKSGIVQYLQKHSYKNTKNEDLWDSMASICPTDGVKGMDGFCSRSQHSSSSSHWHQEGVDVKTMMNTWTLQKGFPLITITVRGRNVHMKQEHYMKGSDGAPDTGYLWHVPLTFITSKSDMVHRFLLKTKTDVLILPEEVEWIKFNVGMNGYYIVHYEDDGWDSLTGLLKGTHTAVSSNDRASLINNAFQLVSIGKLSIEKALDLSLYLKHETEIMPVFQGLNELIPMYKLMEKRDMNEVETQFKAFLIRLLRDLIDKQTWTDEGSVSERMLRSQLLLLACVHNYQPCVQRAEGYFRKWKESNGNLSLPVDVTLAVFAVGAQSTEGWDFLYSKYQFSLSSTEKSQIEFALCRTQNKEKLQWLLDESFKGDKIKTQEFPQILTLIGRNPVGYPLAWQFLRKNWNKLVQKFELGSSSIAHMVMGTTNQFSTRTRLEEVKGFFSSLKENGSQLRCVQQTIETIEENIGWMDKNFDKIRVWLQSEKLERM
* = called active by the depositor; ? = inconclusive; nt = no result given; [ ] = dose if it differs, or a comment. Most compounds without a hit are left out; they make up all but 2.6% or so of the library.

SMILES	DENV2 CPE rescue	E-selectin induc	INS-1E GSIS act	miR122 inh	F508del corr	ERAP1 HTS inh
COc1ccc2c3c([nH]c2c1)[C@H](CO)N(C(=O)C1CCOCC1)CC31CCN(S(C)(=O)=O)CC1	35*	0	11	nt	1	-5
CCC[N+]1(CC#CC(O)(c2ccccc2)C2CCCCC2)CCCCC1 (stereo unspecified)	2	nt	nt	nt	-2	-6
CCCNC(=O)N1[C@H](CO)[C@H](c2ccccc2)[C@@H]1CNC(=O)C1CCCC1	22*	0	-8	nt	-1	0
COCC(=O)N1CC2(CCN(Cc3ccccc3)CC2)c2c(n(C)c3cc(OC)ccc23)[C@@H]1CO	7	0	13	nt	3	0
O=C1C(Cl)=C(N2CCOCC2)C(=O)N1c1cccc(Cl)c1	nt	nt	45*	-1	nt	nt
C[C@@H]1CN([C@@H](C)CO)C(=O)c2cccc(NC(=O)Nc3ccccc3)c2O[C@H]1CN(C)Cc1ccc(C(=O)Nc2ccccc2N)cc1	1	2	13	21[16.7 µM]	-4	0
CSC1=NS(=O)(=O)c2c(C)nn(C)c2S1	6	nt	-11	-7	-7	87*
Cc1cc(/C=C(/C#N)C(=O)O)c(C)n1-c1cccc2ccccc12	1	0	-58	nt	-2	5
Cc1cc(NC(=O)c2cnn3cccnc23)no1	-1	nt	-2	-2	0	2
O=S(=O)(c1ccccc1F)N1CC[C@@H]2[C@H]1c1cc(-c3ccccc3F)ccc1N[C@@H]2CO	40*	1	12	22[16.7 µM]	2	-3
C[C@@H]1CN([C@@H](C)CO)C(=O)c2cccc(NS(=O)(=O)c3cn(C)cn3)c2O[C@@H]1CN(C)S(=O)(=O)c1cn(C)cn1	27*	1	11	-8[16.7 µM]	-2	2
CC1(Cc2cc(Cl)ccc2C(F)(F)F)C(=O)Nc2cc(F)ccc21 (stereo unspecified)	nt	nt	nt	7	nt	nt
O[C@@H]1CN(CC2CCCCC2)[C@@H](c2ccccc2)C[C@H]1n1cc(C2CC2)nn1	1	0	-16	-4	0	0
CC(OC(=O)c1ccccc1NCCO)C(=O)NC1CCCCC1C (stereo unspecified)	69*	0	-11	-9	-4	-2
Cc1cccc(S(=O)(=O)N2CCCCN3[C@H](CO)[C@H](c4ccc(C#CC(C)C)cc4)[C@@H]3C2)c1	-19	-1	14	0[16.7 µM]	-3	6
CN(C)CC(=O)NC[C@H]1N[C@@H](CO)[C@H]1c1ccc(-c2cccc(C#N)c2)cc1	25*	0	4	0[16.7 µM]	4	-3
COCC#Cc1ccc2c(c1)O[C@@H](CN(C)C(=O)CN(C)C)[C@@H](C)CN([C@@H](C)CO)S2(=O)=O	-1	0	3	-2[16.7 µM]	-1	1
C[C@H]1CN([C@@H](C)CO)C(=O)Cc2cc(NC(=O)Nc3ccc4c(c3)OCO4)ccc2O[C@H]1CN(C)Cc1ccccc1	46*	0	-19	-5[16.7 µM]	1	1
COc1ccc2c3c(n(C)c2c1)[C@@H](CO)N(S(=O)(=O)c1cn(C)cn1)CC31CCN(C)CC1	nt	nt	17	nt	nt	nt
Cc1noc(C)c1S(=O)(=O)Nc1ccc2c(c1)C(=O)N([C@H](C)CO)C[C@@H](C)[C@H](CN(C)Cc1ccncc1)O2	-11	57*	17	-1[16.7 µM]	0	0
CCCc1cn(CC[C@@H]2CC[C@H](NS(=O)(=O)c3ccccc3Cl)[C@@H](CO)O2)nn1	2	0	10	nt	-1	2
CCCNC(=O)[C@H]1[C@H](CO)[C@H]2Cn3c(ccc(C4=CCCC4)c3=O)[C@@H]1N2CCC(F)(F)F	-5	0	1	5[16.7 µM]	1	-1
Nc1ccc(CC(N)c2csc(Nc3cc(Oc4ccccc4)ncn3)n2)cc1 (stereo unspecified)	46*	0	-6	-6	1	14
CC(C)(C)c1csc(NC(=O)c2cccs2)n1	nt	nt	nt	-6	nt	nt
CNc1cncc(-c2cccc(C(C)=O)c2)n1	31*	0	27	1	2	0
SMILES	DENV2 CPE rescue	E-selectin induc	INS-1E GSIS act	miR122 inh	F508del corr	ERAP1 HTS inh
CCCCCCc1ccc(N2C[C@H](Cc3ccccc3)[C@@H](CC(=O)NCc3ccc(OC)cc3)C2=O)cc1	16	nt	nt	-5	-2	-2
C[C@@H]1CN([C@H](C)CO)C(=O)c2cc(NC(=O)Cn3cnnn3)ccc2O[C@@H]1CN(C)Cc1ccc(C(=O)Nc2ccccc2N)cc1	17	0	9	-3[16.7 µM]	-1	-5
C[C@H](O)C#Cc1ccc([C@@H]2[C@@H](CO)N3CCCCN(C(=O)Nc4ccccc4)C[C@@H]23)cc1	1	0	4	-5[16.7 µM]	0	0
COc1ccc(-c2oc3ccccc3c2C#Cc2cncn2C)cc1	70*	0	1	-4	3	-1
CC1(C)CC(=O)C2=C(C1)Nc1cc3c(cc1C2c1ccc2c(c1)OCO2)OCO3 (stereo unspecified)	38*	nt	15	2	4	1
COc1ccc(NC(=O)C2CCCN2S(=O)(=O)c2ccc3c(c2)CC(C)N3C(C)=O)cc1OC (stereo unspecified)	-5	nt	101*	3	0	2
C[C@H]1CN([C@@H](C)CO)C(=O)c2cccc(NC(=O)CCCCCC(=O)Nc3ccccc3N)c2O[C@H]1CN(C)S(=O)(=O)c1ccc(F)cc1	-10	0	11	nt	-1	0
O=C(NCCCN1CCOCC1)c1sc2cc(Cl)ccc2c1Cl	-1	nt	-1	nt	11*	-4
C[C@H](CO)N1C[C@H](C)[C@@H](CN(C)C(=O)Nc2cccc3ccccc23)Oc2ccc(N(C)C)cc2C1=O	34*	4	2	-6[16.7 µM]	-2	-1
O=C(Cc1cccnc1)N[C@@H]1CC[C@H](CCn2cc(-c3ccccc3F)nn2)O[C@@H]1CO	45*	-2	6	nt	0	1
O=C1NC(=O)/C(=C/c2cc3c(cc2Br)OCO3)S1	22*	0	-41	-2	3	2
CC(=O)N1CC(=O)N2[C@H](CO)[C@@H](c3ccc(-c4ccc(C#N)cc4)cc3)[C@H]2C1	19	0	2	nt	1	3
Cc1ccnc(NC(=O)c2ccc(Cl)c(S(=O)(=O)N3CCCC3)c2)c1	61*	0	-4	nt	-1	0
CCOc1ccc(/C=N/Nc2ccccn2)cc1	5	31*	nt	nt	4	18
C[C@H](CO)N1C[C@H](C)[C@H](CN(C)Cc2ccncc2)Oc2ccc(NS(=O)(=O)c3ccccc3)cc2CC1=O	-5	0	-11	-2[16.7 µM]	-2	1

Compound activity as filed in PubChem BioAssay.
